Test results published in EPA's CvTdb concentration-time database.

Tests used:
[1] = system: Mouse; experiment: concentration in plasma after dosing; conditions: 3 h; dosed: 2-Hydroxy-4-methoxybenzophenone; 250 mg/kg; oral; Female; B6C3F1
[2] = system: Mouse; experiment: concentration in plasma after dosing; conditions: 2 h; dosed: 2-Hydroxy-4-methoxybenzophenone; 50 mg/kg; iv; Female; B6C3F1
[3] = system: Rat; experiment: concentration in plasma after dosing; conditions: dosed: 2-Hydroxy-4-methoxybenzophenone, 500 mg/kg, oral, Male, F344
[4] = system: Mouse; experiment: concentration in plasma after dosing; conditions: 10 min; dosed: 2-Hydroxy-4-methoxybenzophenone; 250 mg/kg; oral; Female; B6C3F1
[5] = system: Mouse; experiment: concentration in plasma after dosing; conditions: 0.25 h; dosed: 2-Hydroxy-4-methoxybenzophenone; 50 mg/kg; iv; Female; B6C3F1
[6] = system: Rat; experiment: concentration in plasma after dosing; conditions: dosed: 2-Hydroxy-4-methoxybenzophenone, 100 mg/kg, oral, Female, F344
[7] = system: Mouse; experiment: concentration in plasma after dosing; conditions: 10 min; dosed: 2-Hydroxy-4-methoxybenzophenone; 500 mg/kg; oral; Male; B6C3F1
[8] = system: Rat; experiment: concentration in plasma after dosing; conditions: dosed: 2-Hydroxy-4-methoxybenzophenone, 250 mg/kg, oral, Female, F344
[9] = system: Mouse; experiment: concentration in plasma after dosing; conditions: 3 h; dosed: 2-Hydroxy-4-methoxybenzophenone; 50 mg/kg; iv; Female; B6C3F1
[10] = system: Mouse; experiment: concentration in plasma after dosing; conditions: 0.25 h; dosed: 2-Hydroxy-4-methoxybenzophenone; 250 mg/kg; oral; Male; B6C3F1
[11] = system: Mouse; experiment: concentration in plasma after dosing; conditions: 2 h; dosed: 2-Hydroxy-4-methoxybenzophenone; 50 mg/kg; iv; Male; B6C3F1
[12] = system: Rat; experiment: concentration in plasma after dosing; conditions: dosed: Nitrite, 20 mg/kg, iv, Male, F344
[13] = system: Rat; experiment: concentration in plasma after dosing; conditions: 10 min; dosed: Nitrite; 80 mg/kg; oral; Female; F344
[14] = system: Rat; experiment: concentration in kidney after dosing; conditions: 3 h; dosed: Fluorotelomer alcohol 8+2; 24 mg/kg; oral; Male; Harlan Sprague Dawley
[15] = system: Rat; experiment: concentration in liver after dosing; conditions: 1200 h; dosed: Perfluorooctanoic acid; 12 mg/kg; oral; Male; Harlan Sprague Dawley
[16] = system: Rat; experiment: concentration in plasma after dosing; conditions: 192 h; dosed: 678-39-7; 12 mg/kg; iv; Male; F344
[17] = system: Rat; experiment: concentration in plasma after dosing; conditions: dosed: Fluorotelomer alcohol 8+2, 12 mg/kg, oral, Male, Harlan Sprague Dawley
[18] = system: Rat; experiment: concentration in plasma after dosing; conditions: dosed: 678-39-7, 40 mg/kg, iv, Male, F344
[19] = system: Rat; experiment: concentration in kidney after dosing; conditions: 6 h; dosed: Perfluorooctanoic acid; 80 mg/kg; oral; Female; Harlan Sprague Dawley
[20] = system: Rat; experiment: concentration in kidney after dosing; conditions: 12 h; dosed: Perfluorooctanoic acid; 80 mg/kg; oral; Female; Harlan Sprague Dawley
[21] = system: Rat; experiment: concentration in kidney after dosing; conditions: 6 h; dosed: Potassium Perfluorobutane Sulfonate; 20 mg/kg; oral; Male; Harlan Sprague Dawley
[22] = system: Rat; experiment: concentration in liver after dosing; conditions: 6 h; dosed: Potassium Perfluorobutane Sulfonate; 20 mg/kg; oral; Male; Harlan Sprague Dawley
[23] = system: Rat; experiment: concentration in kidney after dosing; conditions: 12 h; dosed: Potassium Perfluorobutane Sulfonate; 20 mg/kg; oral; Male; Harlan Sprague Dawley
[24] = system: Rat; experiment: concentration in liver after dosing; conditions: 0.5 h; dosed: Potassium Perfluorobutane Sulfonate; 20 mg/kg; oral; Female; Harlan Sprague Dawley
[25] = system: Rat; experiment: concentration in liver after dosing; conditions: 0.5 h; dosed: Potassium Perfluorobutane Sulfonate; 20 mg/kg; oral; Male; Harlan Sprague Dawley
[26] = system: Rat; experiment: concentration in plasma after dosing; conditions: 1.5 h; dosed: Potassium Perfluorobutane Sulfonate; 4 mg/kg; iv; Male; F344
[27] = system: Rat; experiment: concentration in plasma after dosing; conditions: dosed: Potassium Perfluorobutane Sulfonate, 4 mg/kg, iv, Male, F344
[28] = system: rat; conditions: dosed: benzo[a]pyrene, 1 mg/kg, iv, male, Sprague Dawley
[29] = system: mouse; experiment: concentration in blood after dosing; conditions: dosed: benzo[a]pyrene, 15 mg/kg, oral, C57BL/6J
Summary of the method: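 Data points giving concentration or amount against time came from published in vivo toxicokinetic studies and from two structured collections. PubMed searching, classifier screening and manual review located the studies. Most points were digitised from plot screenshots using WebPlotDigitizer, the rest were copied from tables, and all keep their reported units.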

COc1ccc(C(=O)c2ccccc2)c(O)c1 [2-Hydroxy-4-methoxybenzophenone]
Conditions	concentration in plasma [ng/mL]
[1]	36.8
[2]	311
[4]	117
[5]	5560
[7]	102
[9]	149
[10]	231
[11]	236

concentration in plasma [ng/mL]
Conditions	0.25 h	4 h	10 h	10 min
[3]	–	–	80.4	113
[6]	100	16.3	–	–
[8]	56.9	26.2	–	–

O=N[O-] [Nitrite]
[12]
Conditions	concentration in plasma [ng/mL]
0.75 h	4000
2 min	2000

Conditions	concentration in plasma [ng/mL]
[13]	31800

O=C(O)C(F)(F)C(F)(F)C(F)(F)C(F)(F)C(F)(F)C(F)(F)C(F)(F)F [Perfluorooctanoic acid]
Conditions	concentration in kidney [ng/g]	concentration in liver [ng/g]	concentration in plasma [ng/mL]
[14]	317	–	–
[15]	–	4980	–
[16]	–	–	307
[19]	175000	–	–
[20]	93700	–	–

concentration in plasma [ng/mL]
Conditions	0.25 h	6 h	48 h	192 h
[17]	–	–	614	399
[18]	276000	77700	31.9	–

O=S(=O)([O-])C(F)(F)C(F)(F)C(F)(F)C(F)(F)F.[K+] [Potassium Perfluorobutane Sulfonate]
Conditions	concentration in kidney [ng/g]	concentration in liver [ng/g]	concentration in plasma [ng/mL]
[21]	13100	–	–
[22]	–	43800	–
[23]	3890	–	–
[24]	–	51300	–
[25]	–	62000	–
[26]	–	–	1850

[27]
Conditions	concentration in plasma [ng/mL]
3 h	12800
5 min	32200

c1ccc2c(c1)cc1ccc3cccc4ccc2c1c34 [benzo[a]pyrene]
Conditions	amount in urine after dosing [ng]	concentration in blood [ng/mL]
[28], 2.991 h	1.11	–
[28], 6.006 h	1.15	–
[28], 24 h	1.15	–
[29], 0.4576 h	–	68.9
[29], 0.4733 h	–	61
[29], 0.9942 h	–	148
[29], 1.01 h	–	190
[29], 1.436 h	–	196
[29], 1.452 h	–	276
[29], 1.957 h	–	239
[29], 1.989 h	–	253
[29], 3.014 h	–	282
[29], 3.046 h	–	85
[29], 4.04 h	–	258
[29], 4.072 h	–	15.5
[29], 4.94 h	–	8.52
[29], 5.934 h	–	6.45
[29], 6.013 h	–	252
[29], 9.028 h	–	65.1
[29], 11.99 h	–	18.4
[29], 14.99 h	–	6.86
